Here are results for 30 molecules from ChEMBL document CHEMBL1156894, “Potent oxadiazole CGRP receptor antagonists for the potential treatment of migraine” (Bioorg Med Chem Lett, 2010).

Series [1] has as its target T1, Calcitonin gene-related peptide type 1 receptor (Homo sapiens, UniProt O60894+Q16602). The series is described as follows: Antagonist activity at human recombinant CGRP receptor expressed in HEK293 cells assessed as inhibition of CGRP-stimulated increase of intracellular cAMP level in absence of human serum albumin. The class given is functional, cell-based. In a few lines: (§1)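 HEK 293 cells expressing human recombinant CGRP receptor; antagonism of CGRP-stimulated rise in intracellular cAMP measured, run with or without HSA; functional pKi (fpKi) derived. Values are means of two experiments unless otherwise footnoted.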
In general terms: Cyclic AMP is a second messenger, typically raised through Gs and lowered through Gi signalling.

Series [2] is described as follows: Aqueous solubility in fasted-state simulated intestinal fluid after 1 hr. The class given is physicochemical. In a few lines: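 Compound amount dissolved in fasted-state simulated intestinal fluid, read at the 1 h time point.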
Series [3] has as its target T1, Calcitonin gene-related peptide type 1 receptor. Briefly: Antagonist activity at human recombinant CGRP receptor expressed in HEK293 cells assessed as inhibition of CGRP-stimulated increase of intracellular cAMP level in presence of human serum albumin. The format is functional, cell-based. In a few lines:
as §1

A short description of series [4]: Blood clearance in rat. The format is ADME, organism-based.
Series [5] in a line: Permeability across artificial membrane. The class given is ADME. The settings on record: PAMPA; read-out: permeability. In a few lines:
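In vitro artificial membrane permeability assay (PAMPA).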
Background: The PAMPA barrier holds no transporters, so it reflects passive diffusion.

Series [6] can be described thus: Clearance in rat at 1 mg/kg, iv. The format is ADME, organism-based. Also noted: dose 1 mg/kg, route intravenous. As to conditions: in vivo. Put shortly:
(§2)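 Intravenous dose of 1 mg/kg in rat; clearance and half-life derived from the blood profile.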

Series [7] in a line: Tmax in rat at 10 mg/kg, po in 1% methylcellulose. The class given is ADME, organism-based. Also noted: dose 10 mg/kg, route oral. As to conditions: in vivo. Put shortly:
(§3)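 Oral dosing to rats at 10 mg/kg as a 2 mg/mL suspension in 1% (w/v) aqueous methylcellulose. Blood concentrations followed over about 6 h, giving Cmax, Tmax and dose-normalised AUC.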

Series [8] can be described thus: Cmax in rat at 10 mg/kg, po in 1% methylcellulose. The format is ADME, organism-based. Also noted: dose 10 mg/kg, route oral. The settings on record: in vivo. Put shortly: as §3
Series [9] relates to Rattus norvegicus. Briefly: Dose normalized in rat at 10 mg/kg, po in 1% methylcellulose. The class given is ADME, organism-based. Also noted: dose 10 mg/kg, route oral. The settings on record: in vivo. Put shortly:
as §3

Series [10] in a line: Half life in rat at 1 mg/kg, iv. The class given is ADME, organism-based. Also noted: dose 1 mg/kg, route intravenous. As to conditions: in vivo. Put shortly: as §2
Series [11] can be described thus: Bioavailability in rat at 10 mg/kg, po in 1% methylcellulose. The format is ADME, organism-based. As to conditions: in vivo.
In series [12] the test system is Rattus norvegicus. Briefly: Dose normalized AUC in rat at 10 mg/kg, po in 5% N-Methyl-2-pyrrolidone, 80% Poly(ethylene glycol400 diluted to volume with 20% vitamin E TPGS in water. The class given is ADME, organism-based. Also noted: dose 10 mg/kg, route oral. As to conditions: in vivo. Put shortly: (§4)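 Rats given 10 mg/kg orally, formulated at 2 mg/mL in 5% NMP, 80% PEG400 made up to volume with 20% Vitamin E TPGS in water. Blood concentration-time profile followed over about 5 h per rat, giving Cmax, Tmax and dose-normalised AUC.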

The nature of series [13]: Tmax in rat at 10 mg/kg, po in 5% N-Methyl-2-pyrrolidone, 80% Poly(ethylene glycol400 diluted to volume with 20% vitamin E TPGS in water. The format is ADME, organism-based. As to conditions: in vivo. Also noted: dose 10 mg/kg, route oral. In a few lines:
as §4

The subject of series [14] is Rattus norvegicus. The series is described as follows: Liver blood flow in rat at 1 mg/kg, iv. The class given is ADME, organism-based. Also noted: dose 1 mg/kg, route intravenous. The settings on record: in vivo.
The nature of series [15]: Bioavailability in rat at 10 mg/kg, po in 5% N-Methyl-2-pyrrolidone, 80% Poly(ethylene glycol400 diluted to volume with 20% vitamin E TPGS in water. The settings on record: in vivo. The class given is ADME, organism-based.
Series [16] can be described thus: Cmax in rat at 10 mg/kg, po in 5% N-Methyl-2-pyrrolidone, 80% Poly(ethylene glycol400 diluted to volume with 20% vitamin E TPGS in water. The format is ADME, organism-based. Also noted: dose 10 mg/kg, route oral. As to conditions: in vivo. Put shortly:
as §4

In brackets after ≈: the same amount, converted by molar mass.

T1 sequence (Q16602 whole entry, one chain of several): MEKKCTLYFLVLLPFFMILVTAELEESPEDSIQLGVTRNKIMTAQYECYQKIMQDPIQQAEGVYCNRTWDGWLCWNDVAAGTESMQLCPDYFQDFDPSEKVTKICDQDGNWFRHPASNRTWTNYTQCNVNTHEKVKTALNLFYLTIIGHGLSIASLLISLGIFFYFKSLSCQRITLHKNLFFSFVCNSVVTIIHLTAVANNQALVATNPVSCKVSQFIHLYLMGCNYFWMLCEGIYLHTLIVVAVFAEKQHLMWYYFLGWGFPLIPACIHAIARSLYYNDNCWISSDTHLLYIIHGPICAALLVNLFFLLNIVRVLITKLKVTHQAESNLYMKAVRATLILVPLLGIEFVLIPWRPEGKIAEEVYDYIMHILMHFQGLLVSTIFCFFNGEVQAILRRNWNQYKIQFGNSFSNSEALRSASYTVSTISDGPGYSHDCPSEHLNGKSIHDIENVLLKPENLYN

For orientation: Ki means a dissociation constant, usually derived from enzyme kinetics or from competition with a known ligand. For the molecule `O=C(Cc1nnc(-c2ccccc2Cl)o1)N1CCC(n2c(=O)[nH]c3ncccc32)CC1`, the Ki in [1] is 501 nM.

Regarding `Cc1cc(-c2nnc(CC(=O)N3CCC(n4c(=O)[nH]c5ncccc54)CC3)o2)cc(N2CCOCC2)c1`, the Ki in series [1] is 6.31 nM.

On to `O=C(Cc1nnc(-c2c(Cl)cccc2Cl)o1)N1CCC(n2c(=O)[nH]c3ncccc32)CC1`, for which the Ki in series [1] was 794 nM.

A word on the solubility: it is the concentration that dissolves in the medium under given conditions. By clearance is commonly meant a measure of how efficiently the substance is removed, as volume per time. Consider `O=C(Cc1nnc(-c2cc(Cl)cc(C3CCN(CC(F)F)CC3)c2)o1)N1CCC(n2c(=O)[nH]c3ncccc32)CC1`, for which the concentration in solution in series [2] (solubility at 1 h) was 10 µg/mL (≈ 17.1 µM). In addition, the inhibitory constant (Ki) in series [3] was 79.4 nM; in [1], 3.98 nM. The clearance in [4] stood at 67 mL/min/kg. Moreover, the Papp in series [5] stood at 20 ×10⁻⁶ cm/s.

In the case of `O=C(Cc1nnc(-c2ccc(Cl)cc2)o1)N1CCC(n2c(=O)[nH]c3ncccc32)CC1`, in series [1], the Ki is 1000 nM.

Regarding `O=C(Cc1nnc(-c2ccc(Cl)c(Cl)c2)o1)N1CCC(n2c(=O)[nH]c3ncccc32)CC1`, the inhibition constant (Ki) in series [1] was 251 nM.

With `COc1cc(Cl)cc(-c2nnc(CC(=O)N3CCC(n4c(=O)[nH]c5ncccc54)CC3)o2)c1`, in series [1], the Ki is 7.94 nM.

Consider `O=C(Cc1nnc(-c2cc(Cl)cc(Br)c2)o1)N1CCC(n2c(=O)[nH]c3ncccc32)CC1`, for which, in [1], the Ki was 12.6 nM.

For `Cc1cc(C)cc(-c2nnc(CC(=O)N3CCC(n4c(=O)[nH]c5ncccc54)CC3)o2)c1`, the Ki in series [1] was 25.1 nM.

In series [2], `Cc1ccc(-c2cc(Cl)cc(-c3nnc(CC(=O)N4CCC(n5c(=O)[nH]c6ncccc65)CC4)o3)c2)cn1` displayed a solubility at 1 h of under 1 µg/mL. In addition, the Ki is 126 nM in [3] and 2.51 nM in series [1]. In series [5], the Papp is 22 ×10⁻⁶ cm/s.

For orientation: Tmax means the time from dosing to the highest level. One may read the Cmax as the peak of the concentration-time curve. The term half-life denotes the time needed for the level to fall by half in the phase considered. A higher half-life goes with slow loss. The bioavailability is dose-corrected exposure relative to a reference, in per cent. With `CN(C)CCOc1cc(Cl)cc(-c2nnc(CC(=O)N3CCC(N4CCc5ccccc5NC4=O)CC3)o2)c1`, the clearance in series [6] and in series [4] was 50 mL/min/kg throughout. For the same molecule, in series [7], the Tmax turned out to be 3 h. Moreover, in series [8], the peak level (Cmax) was 250 nM. In the series with Rattus norvegicus [9], this molecule had an AUC of 2.5 kg·min/L. The same molecule had a half-life in [10] of 114 min. This molecule showed a bioavailability in series [11] of 14%. For the same molecule, the solubility at 1 h in series [2] was 120 µg/mL (≈ 217 µM). The Ki in series [3] is 15.8 nM; in series [1] it was 12.6 nM. In addition, the Papp in [5] was 18.5 ×10⁻⁶ cm/s.

As for `O=C(Cc1nnc(-c2cc(C(F)(F)F)cc(C(F)(F)F)c2)o1)N1CCC(n2c(=O)[nH]c3ncccc32)CC1`, the Ki in [1] is 25.1 nM.

With `O=C(Cc1nnc(-c2cc(F)cc(F)c2)o1)N1CCC(n2c(=O)[nH]c3ncccc32)CC1`, the Ki in series [1] is 126 nM.

Consider `O=C(Cc1nnc(-c2cccc(Cl)c2Cl)o1)N1CCC(n2c(=O)[nH]c3ncccc32)CC1`, for which, in series [1], the Ki was 158 nM.

`O=C(Cc1nnc(-c2cc(Cl)cc(N3CCOCC3)c2)o1)N1CCC(n2c(=O)[nH]c3ncccc32)CC1`: the solubility at 1 h in [2] is 40 µg/mL (≈ 76.3 µM). Also, the figures for the Ki in [3] and in series [1] were 126 nM and 6.31 nM, respectively. Moreover, in [4], the clearance was 70 mL/min/kg. For the same molecule, the Papp in series [5] worked out at 12 ×10⁻⁶ cm/s.

With `COc1ccc(-c2ccccc2)cc1CC(=O)N1CCC(n2c(=O)[nH]c3ncccc32)CC1`, the Ki in series [1] is 2510 nM.

Take `O=C(Cc1nnc(-c2cc(F)cc(Cl)c2)o1)N1CCC(n2c(=O)[nH]c3ncccc32)CC1`: the Ki in series [1] was 25.1 nM.

`O=C(Cc1nnc(-c2ccccc2)o1)N1CCC(n2c(=O)[nH]c3ncccc32)CC1`: in [1], the Ki is 200 nM.

`CN1CCN(c2cc(Cl)cc(-c3nnc(CC(=O)N4CCC(n5c(=O)[nH]c6ncccc65)CC4)o3)c2)CC1` returned a solubility at 1 h in series [2] of 210 µg/mL (≈ 391 µM). For the same molecule, the Ki was 25.1 nM in [3] and 5.01 nM in [1]. Besides, in series [4], the clearance amounted to 72 mL/min/kg. Moreover, the Papp in series [5] is under 0.3 ×10⁻⁶ cm/s.

With `Cc1ncc(-c2cc(Cl)cc(-c3nnc(CC(=O)N4CCC(n5c(=O)[nH]c6ncccc65)CC4)o3)c2)n1C`, the solubility at 1 h in [2] is 390 µg/mL (≈ 732 µM). In addition, the Ki was 100 nM in series [3] and 1.58 nM in series [1]. Besides, in series [4], the clearance is 52 mL/min/kg. Moreover, the Papp in series [5] was under 0.3 ×10⁻⁶ cm/s.

Take `CCN1CCC(c2cc(Cl)cc(-c3nnc(CC(=O)N4CCC(n5c(=O)[nH]c6ncccc65)CC4)o3)c2)CC1`: in series [2], the concentration in solution (solubility at 1 h) came to 565 µg/mL (≈ 1030 µM). Moreover, the Ki in series [3] is 15.8 nM; in series [1], 3.16 nM. Also, the Papp in series [5] amounted to 0.5 ×10⁻⁶ cm/s.

With `O=C(Cc1nnc(-c2cc(Cl)cc(-c3ccccc3)c2)o1)N1CCC(n2c(=O)[nH]c3ncccc32)CC1`, in series [1], the Ki was 2.51 nM.

Take `O=C(Cc1nnc(-c2cccc(Cl)c2)o1)N1CCC(n2c(=O)[nH]c3ncccc32)CC1`: the Ki in [1] was 316 nM.

`O=C(Cc1nnc(-c2cc(Cl)ccc2Cl)o1)N1CCC(n2c(=O)[nH]c3ncccc32)CC1`: in series [1], the Ki was 126 nM.

With `O=C(Cc1nnc(-c2cc(Cl)cc(C(F)(F)F)c2)o1)N1CCC(n2c(=O)[nH]c3ncccc32)CC1`, in [6], the clearance worked out at 33 mL/min/kg. The molecule further returned an AUC in the series on Rattus norvegicus [12] of 6.3 kg·min/L. Besides, the Tmax in series [13] is 1.5 h. For the same molecule, the half-life in [10] is 30 min. The Ki in series [1] is 3.98 nM. In the series with Rattus norvegicus [14], the LBF is 40%. The bioavailability in series [15] worked out at 20%. The peak concentration (Cmax) in series [16] worked out at 700 nM.

As to `CN1CCC(c2cc(Cl)cc(-c3nnc(CC(=O)N4CCC(n5c(=O)[nH]c6ncccc65)CC4)o3)c2)CC1`, the solubility at 1 h in [2] is 531 µg/mL (≈ 991 µM). The Ki in series [3] was 20 nM; in series [1], 3.98 nM. The Papp in series [5] turned out to be 2.2 ×10⁻⁶ cm/s.

In [2], `CN(C)CCOc1cc(Cl)cc(-c2nnc(CC(=O)N3CCC(n4c(=O)[nH]c5ncccc54)CC3)o2)c1` returned a solubility at 1 h of 330 µg/mL (≈ 627 µM). Also, the results for the Ki in series [3] and in series [1] were 50.1 nM and 5.01 nM, respectively. Besides, the Papp in [5] is 1.2 ×10⁻⁶ cm/s.

As for `O=C(Cc1nnc(-c2cc(-c3ccccc3)cc(N3CCOCC3)c2)o1)N1CCC(n2c(=O)[nH]c3ncccc32)CC1`, the Ki in series [1] was 200 nM.

Turning to `COc1cc(OC)cc(-c2nnc(CC(=O)N3CCC(n4c(=O)[nH]c5ncccc54)CC3)o2)c1`, in [1], the inhibition constant Ki was 50.1 nM.

Turning to `O=C(Cc1nnc(-c2cc(Cl)cc(Cl)c2)o1)N1CCC(n2c(=O)[nH]c3ncccc32)CC1`, the Ki in series [1] was 15.8 nM.
